The values that follow come from ChEMBL document CHEMBL2380266, “1,4-Benzothiazine ATP-sensitive potassium channel openers: modifications at the C-2 and C-6 positions” (J Med Chem, 2013).

Each structure is given as a SMILES string. Active and inactive are the calls of the source. The calls are words filed in the database; no cut-off is given here.

Usually EC50 stands for the concentration at which the effect is half-maximal. By Emax is commonly meant the maximal effect, on the per cent scale that the assay sets. In general, IC50 refers to the concentration that gives 50% inhibition.

For one assay, the species on record is Rattus norvegicus. Nature of the assay: Activation of ATP-sensitive potassium channel in Wistar rat pancreatic islets assessed as reduction in high glucose-induced insulin secretion after 1 hr by radioimmunoassay. A digest of the protocol:
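Islets from male Wistar rats (200−250 g), collagenase isolation, cultured 24 h in RPMI (5.6 mM glucose). Batches of 10 islets preincubated 30 min in KRH pH 7.4 with 2.8 mM glucose and 1% BSA, then incubated 1 h with 2.8 or 16.7 mM glucose ± test agent at 1 to 1000 nM. Released insulin measured by RIA. At least five replicas.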
Turning to `CC(=O)c1ccc2c(c1)N(C1=CCCC1=O)CC(C)(C)S2`, the result was inactive.

Take `CCc1ccc2c(c1)N(C1=CCCC1=O)CC(C)(C)S2`: the outcome was inactive.

Another assay is filed under the species Rattus norvegicus. Kind of assay: Activation of ATP-sensitive potassium channel in Wistar rat pancreatic islets assessed as reduction in high glucose-induced insulin secretion at 80 uM after 1 hr by radioimmunoassay in presence of glibenclamide. In short, it runs like this:
(§1)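 Islets from male Wistar rats (200−250 g), isolated by collagenase duct cannulation with density-gradient purification and cultured 24 h in RPMI (5.6 mM glucose). Ten islets per well were preincubated 30 min in KRH pH 7.4 with 2.8 mM glucose and 1% BSA, then incubated 1 h with 16.7 mM glucose ± glibenclamide 1 μM. Released insulin was measured by RIA, at least five replicas.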
On to `CC1=Nc2ccc(Cl)cc2S(=O)(=O)N1`, for which the outcome was inactive.

The species named for another assay is Rattus norvegicus. Kind of assay: Activation of ATP-sensitive potassium channel in Wistar rat pancreatic islets assessed as reduction in high glucose-induced insulin secretion at 80 uM after 1 hr by radioimmunoassay. A digest of the protocol:
as §1
On to `CC1=Nc2ccc(Cl)cc2S(=O)(=O)N1`, for which the outcome was Active.

The species named for the next assay is Homo sapiens. Kind of assay: Activation of ATP-sensitive potassium channel in human aortic smooth muscle cells assessed as membrane hyperpolarization at 10 uM by DiBAC4(3) dye-based spectrofluorimetric analysis in presence of glibenclamide. A digest of the protocol:
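Same DiBAC4(3) setup in HASMCs (2.5 μM dye, 1 h loading, pH 7.4, ex 488 / em 520 nm). Glibenclamide was added 10 min before the test agent. Relative fluorescence decrease expressed as % of the 100 μM LCRK maximal effect; six replicates.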
As to `CC(=O)c1ccc2c(c1)N(C1=CCCC1=O)CC(C)(C)S2`, the result was inactive.

For `CC1CN(C2=CCCC2=O)c2cc(C(F)(F)F)ccc2S1` (stereo not given), the outcome was inactive.

Regarding `CCc1ccc2c(c1)N(C1=CCCC1=O)CC(C)(C)S2`, the outcome was inactive.

As to `CC1(C)Oc2ccc(C#N)cc2[C@@H](N2CCCC2=O)[C@@H]1O` [LEVCROMAKALIM], the outcome was inactive.

Tested on in a further assay: not listed separately
Nature of the assay: (§2) Activation of ATP-sensitive potassium channel in human aortic smooth muscle cells assessed as membrane hyperpolarization by DiBAC4(3) dye-based spectrofluorimetric analysis. A digest of the protocol: (§3)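 HASMCs grown in medium 231 with SMGS at 37 °C, 5% CO2, seeded on gelatin 24 h before use. Loaded 1 h with 2.5 μM DiBAC4(3) in HEPES buffer pH 7.4 at room temperature. Fluorescence read at ex 488 / em 520 nm before and after compound. Relative fluorescence decrease (Ft−F0)/F0 expressed as % of the 100 μM LCRK effect. pEC50 derived; six replicates.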
For the molecule `CC(=O)c1ccc2c(c1)N(C1=CCCC1=O)CC(C)(C)S2`, the EC50 is 117 nM.

On to `CC1CN(C2=CCCC2=O)c2cc(C(F)(F)F)ccc2S1` (stereo not given), for which the EC50 is 135 nM.

With `CCc1ccc2c(c1)N(C1=CCCC1=O)CC(C)(C)S2`, the EC50 was 7410 nM.

Take `CC1(C)Oc2ccc(C#N)cc2[C@@H](N2CCCC2=O)[C@@H]1O` [LEVCROMAKALIM]: the EC50 is 5370 nM.

For the next assay, the species on record is Homo sapiens. Described as §2. In short, it runs like this: as §3
As for `CC(=O)c1ccc2c(c1)N(C1=CCCC1=O)CC(C)(C)S2`, the Activity result was “Dose-dependent effect”.

Turning to `CC1CN(C2=CCCC2=O)c2cc(C(F)(F)F)ccc2S1` (stereo not given), the Activity result was “Dose-dependent effect”.

With `CCc1ccc2c(c1)N(C1=CCCC1=O)CC(C)(C)S2`, the Activity result was “Dose-dependent effect”.

The species named for the next assay is Homo sapiens. Kind of assay: Activation of ATP-sensitive potassium channel in human aortic smooth muscle cells assessed as membrane hyperpolarization at 0.1 to 100 uM by DiBAC4(3) dye-based spectrofluorimetric analysis relative to LCRK. A digest of the protocol: as §3
On to `CC(=O)c1ccc2c(c1)N(C1=CCCC1=O)CC(C)(C)S2`, for which the Emax stood at 103%.

With `CC1CN(C2=CCCC2=O)c2cc(C(F)(F)F)ccc2S1` (stereo not given), the Emax turned out to be 106%.

`CCc1ccc2c(c1)N(C1=CCCC1=O)CC(C)(C)S2`: the Emax was 98%.

For another assay, the system named is Aorta. Nature of the assay: Vasorelaxant activity in Wistar rat endothelium-denuded aortic rings assessed as reduction of KCl-induced contraction. The format is functional, tissue-based. In short, it runs like this: (§4)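 Thoracic aortic rings from male Wistar rats (250−350 g), endothelium removed. Removal confirmed by <10% relaxation to 10 μM ACh. Rings contracted with 25 mM KCl; at plateau, test agent added cumulatively in 3-fold increasing concentrations. DMSO stocks (10 mM) diluted in water. Emax given as % of KCl tone; pIC50 is the half-reduction of tone; 5−10 experiments.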
Regarding `CC(=O)c1ccc2c(c1)N(C1=CCCC1=O)CC(C)(C)S2`, the IC50 was 1.45 nM.

Turning to `CC(=O)Nc1ccc2c(c1)N(C1=CCCC1=O)CC(C)(C)S2`, the IC50 was 6610 nM.

With `CC1(C)CN(C2=CCCC2=O)c2ccccc2S1`, the IC50 is 724 nM.

`CC1(C)CSc2ccc(C(F)(F)F)cc2N1C1=CCCC1=O`: the IC50 was 66.1 nM.

Consider `CC1CN(C2=CCCC2=O)c2cc(C(F)(F)F)ccc2S1` (stereo not given), for which the IC50 was 8.32 nM.

As to `Cc1ccc2c(c1)N(C1=CCCC1=O)CC(C)(C)S2`, the IC50 is 933 nM.

As for `CCc1ccc2c(c1)N(C1=CCCC1=O)CC(C)(C)S2`, the IC50 is 155 nM.

Consider `CC(C)CN(CC(C)C)S(=O)(=O)c1ccc2c(c1)N(C1=CCCC1=O)CC(C)(C)S2`, for which the IC50 is 794 nM.

On to `CC1(C)Oc2ccc(C#N)cc2[C@@H](N2CCCC2=O)[C@@H]1O` [LEVCROMAKALIM], for which the IC50 is 324 nM.

Regarding `CC1(C)CN(C2=CCCC2=O)c2cc(N)ccc2S1`, the IC50 was 3980 nM.

As for `CC1(C)CN(C2=CCCC2=O)c2cc(C(F)(F)F)ccc2S1`, the IC50 was 0.0417 nM.

Turning to `O=C1CCC=C1N1CCSc2ccc(C(F)(F)F)cc21`, the IC50 is 537 nM.

Another assay has as its system Aorta. Kind of assay: Vasorelaxant activity in Wistar rat endothelium-denuded aortic rings assessed as reduction of KCl-induced contraction in presence of glibenclamide. In kind it is functional, tissue-based. A digest of the protocol: (§5)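 Endothelium-denuded Wistar rat aortic rings; 1 μM glibenclamide added before the 25 mM KCl contraction, then test agent added cumulatively in 3-fold increasing concentrations. Vasorelaxation expressed as % of KCl-induced tone; pIC50 from the half-reduction of tone; 5−10 experiments.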
On to `CC(=O)c1ccc2c(c1)N(C1=CCCC1=O)CC(C)(C)S2`, for which the IC50 was 56.2 nM.

Consider `CC1(C)CN(C2=CCCC2=O)c2ccccc2S1`, for which the IC50 was 20900 nM.

For `CC1CN(C2=CCCC2=O)c2cc(C(F)(F)F)ccc2S1` (stereo not given), the IC50 is 708 nM.

`Cc1ccc2c(c1)N(C1=CCCC1=O)CC(C)(C)S2`: the IC50 was 19500 nM.

In the case of `CCc1ccc2c(c1)N(C1=CCCC1=O)CC(C)(C)S2`, the IC50 is 6460 nM.

`CC1(C)Oc2ccc(C#N)cc2[C@@H](N2CCCC2=O)[C@@H]1O` [LEVCROMAKALIM]: the IC50 is 2510 nM.

As for `CC1(C)CN(C2=CCCC2=O)c2cc(C(F)(F)F)ccc2S1`, the IC50 is 8.32 nM.

For `O=C1CCC=C1N1CCSc2ccc(C(F)(F)F)cc21`, the IC50 was 23400 nM.

The subject of the next assay is Aorta. Nature of the assay: Vasorelaxant activity in Wistar rat endothelium-denuded aortic rings assessed as reduction of KCl-induced contraction in presence of glibenclamide relative to control. The format is functional. A digest of the protocol:
as §5
On to `CC(=O)c1ccc2c(c1)N(C1=CCCC1=O)CC(C)(C)S2`, for which the Emax was 77%.

With `CC1(C)CN(C2=CCCC2=O)c2ccccc2S1`, the Emax is 61%.

In the case of `CC1CN(C2=CCCC2=O)c2cc(C(F)(F)F)ccc2S1` (stereo not given), the Emax is 63%.

On to `Cc1ccc2c(c1)N(C1=CCCC1=O)CC(C)(C)S2`, for which the Emax was determined as 78%.

For `CCc1ccc2c(c1)N(C1=CCCC1=O)CC(C)(C)S2`, the Emax came to 69%.

`CC1(C)Oc2ccc(C#N)cc2[C@@H](N2CCCC2=O)[C@@H]1O` [LEVCROMAKALIM]: the Emax came to 93%.

Turning to `CC1(C)CN(C2=CCCC2=O)c2cc(C(F)(F)F)ccc2S1`, the Emax stood at 96%.

As for `O=C1CCC=C1N1CCSc2ccc(C(F)(F)F)cc21`, the Emax was 64%.

A further assay concerns Aorta. Kind of assay: Vasorelaxant activity in Wistar rat endothelium-denuded aortic rings assessed as reduction of KCl-induced contraction relative to control. The format is functional. A digest of the protocol: as §4
`CC(=O)c1ccc2c(c1)N(C1=CCCC1=O)CC(C)(C)S2`: the Emax came to 88%.

For the molecule `CC(=O)Nc1ccc2c(c1)N(C1=CCCC1=O)CC(C)(C)S2`, the Emax turned out to be 97%.

In the case of `CC1(C)CN(C2=CCCC2=O)c2ccccc2S1`, the Emax came to 90%.

Turning to `CC1(C)CSc2ccc(C(F)(F)F)cc2N1C1=CCCC1=O`, the Emax came to 89%.

Consider `CC1CN(C2=CCCC2=O)c2cc(C(F)(F)F)ccc2S1` (stereo not given), for which the Emax was determined as 94%.

As for `Cc1ccc2c(c1)N(C1=CCCC1=O)CC(C)(C)S2`, the Emax turned out to be 89%.

Regarding `CCc1ccc2c(c1)N(C1=CCCC1=O)CC(C)(C)S2`, the Emax turned out to be 97%.

Consider `CC(C)CN(CC(C)C)S(=O)(=O)c1ccc2c(c1)N(C1=CCCC1=O)CC(C)(C)S2`, for which the Emax stood at 85%.

On to `CC1(C)Oc2ccc(C#N)cc2[C@@H](N2CCCC2=O)[C@@H]1O` [LEVCROMAKALIM], for which the Emax was determined as 99%.

With `CC1(C)CN(C2=CCCC2=O)c2cc(N)ccc2S1`, the Emax stood at 96%.

For the molecule `CC1(C)CN(C2=CCCC2=O)c2cc(C(F)(F)F)ccc2S1`, the Emax was 92%.

For `O=C1CCC=C1N1CCSc2ccc(C(F)(F)F)cc21`, the Emax was 94%.

The test system of the next assay is Aorta. Kind of assay: Vasorelaxant activity in Wistar rat endothelium-denuded aortic rings relative to LCRK. In kind it is functional. In short, it runs like this: as §4
Take `CC(=O)c1ccc2c(c1)N(C1=CCCC1=O)CC(C)(C)S2`: the Ratio is listed as 100.

For `CC1CN(C2=CCCC2=O)c2cc(C(F)(F)F)ccc2S1` (stereo not given), the Ratio is 10.
